# An excerpt weighted towards active compounds, which were near 2.8% of everything screened.
# m-calpain inh – blocks pig calpain II enzyme activity | purified calpain II, fluorogenic peptide substrate, 30 min | hit rate 0.37% among 220,000 | inhibition, % at 16 µM;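 active = inhibition above about 50%, limit read from the data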
# Arbovirus anti – blocks arbovirus infection | AID 1251 | hit rate 0.37% among 200,000 | arbovirus infection cell-based antiviral screen | inhibition, % at 10 µM; in the data active = inhibition above about 30%
# Mcl1-Bid inh – Mcl-1/Bid interaction inhibition; Q07820; TR-FRET Mcl-1/Bid-Dy647 peptide binding, 1536-well; inhibition, % at 21.7 µM; hit rate 0.97% among 220,000;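 active = compounds that cut the binding signal by more than half at the single screening dose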;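 note: His-tagged Mcl-1 with europium anti-His antibody binding Bid BH3 peptide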
# Target sequence (Q07820 whole entry, looked up): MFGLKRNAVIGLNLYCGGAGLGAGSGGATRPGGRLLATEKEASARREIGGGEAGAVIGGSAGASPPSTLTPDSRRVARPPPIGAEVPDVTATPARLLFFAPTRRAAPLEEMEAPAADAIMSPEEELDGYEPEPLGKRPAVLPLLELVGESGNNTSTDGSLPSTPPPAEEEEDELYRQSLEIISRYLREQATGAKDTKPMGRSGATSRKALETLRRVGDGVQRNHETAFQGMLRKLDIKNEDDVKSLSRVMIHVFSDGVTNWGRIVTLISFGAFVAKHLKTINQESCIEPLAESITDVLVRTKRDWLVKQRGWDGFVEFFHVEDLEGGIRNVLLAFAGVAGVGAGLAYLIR
# Calb biofilm kill – mixture kills Candida albicans biofilm cells. C. albicans biofilm persisters + clotrimazole, fluorescence viability; primary screen in compound mixtures of four per well. AID 1242. inhibition, % at 7.6 µM. hit rate 0.02% among 120,000;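 active = inhibition above 30.3% in the primary screen of four-compound pools, then above 30% when the compound was retested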;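 note: compounds exposed to preformed 24 h biofilms for 48 h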
#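 Test system: C. albicans CAF4-2 wild-type biofilms; buffer or medium: RPMI/MOPS medium, pH 7.0; schedule: 24 h biofilm formation, then 48 h compound exposure, 37 °C; detection: Alamar Blue fluorescence; measure: percent inhibition of biofilm viability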
# Mcl-1 Bim block – human Bim-Mcl-1 interaction inhibition; Q07820; Bead-based flow cytometry, Bim peptide-Mcl-1 binding; inhibition, % at 10 µM; hit rate 0.1% among 190,000; in the data active = inhibition above about 40%
# Mcl1-Noxa inh – Mcl-1/Noxa interaction inhibition; Q07820; TR-FRET Mcl-1/Noxa peptide binding, 2 h; inhibition, % at 21.7 µM; hit rate 1.5% among 220,000; AID 1022;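 active = compounds that cut the protein-peptide binding signal by more than 50% relative to plate controls in a single-dose test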;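 note: His-tagged Mcl-1 with rhodamine Noxa BH3 peptide and terbium anti-His antibody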
# Hits are given with their value; - = inactive; . = not tested or not shown.
SMILES,m-calpain inh,Arbovirus anti,Mcl1-Bid inh,Calb biofilm kill,Mcl-1 Bim block,Mcl1-Noxa inh
CCc1nnc(NC(=O)C2COc3ccccc3O2)s1 (stereo not drawn),-,-,-,.,-,-
O=C(CSCC(=O)N1CCCCC1)OCC(=O)c1c[nH]c2ccccc12,-,74.6,-,.,-,-
Cc1ccc(-c2nnc(Cc3ccc(Cl)cc3)o2)cc1,-,-,-,.,40.0,-
Cc1ccc(-n2cccc2/C=C2\C(=N)N3N=C(c4ccco4)SC3=NC2=O)cc1,-,46,79,-,-,94
CC(C)C(=O)N1CCN(c2ccccc2N)CC1,81,-,-,.,-,-
CN(C)c1ccc(NC(=O)c2cccc(N3C(=O)CCC3=O)c2)cc1,-,-,-,.,-,64
Cn1c(N)c(C(=O)c2ccc(C#N)cc2)c(=O)n(C)c1=O,-,-,-,-,-,-
CCOC(=O)c1sc(N2N=C(C)C(N=Nc3cccc(C)c3)C2=O)nc1C (stereo not drawn),-,.,86,-,.,-
Cc1ccc(NC(=S)N2CCCCC2)cc1C,-,.,-,-,.,-
CCOC(=O)c1cnc(-n2nc(C)cc2C)nc1Nc1ccc(N(C)C)cc1,-,-,-,.,-,72
O=C(Nc1ccc(Cl)cn1)c1cc2c(s1)-c1ccccc1OC2,-,.,-,-,.,-
O=C(c1ccco1)N1CCN(CC(=O)N2c3ccccc3CCc3ccccc32)CC1,-,-,56,.,-,-
COc1ccc(C2C=C(C34CC5CC(CC(C5)C3)C4)NC(=S)N2)cc1 (stereo not drawn),-,-,-,-,-,-
COc1ccc(C(C)=O)c2c(O)cccc12,68,-,-,.,-,-
Cc1cc2c(cc1C)CN(c1ccccc1)C2,-,.,-,-,.,-
Cn1c(=O)c(Nc2ccc(O)cc2)c2c3c(cccc31)C(=O)c1ccccc1-2,-,-,-,-,-,66
COc1cccc(CN(C)CC(=O)Nc2cccc(C(F)(F)F)c2)c1OC,63,-,-,-,-,-
O=C(/C=C/c1ccccc1)c1ccc(NC2=NCCCS2)cc1,-,-,-,-,-,84
COc1cc(/C=N/NC(=O)C(Cc2c[nH]c3ccccc23)NC(=O)OCC(C)C)cc([N+](=O)[O-])c1OCc1ccccc1 (stereo not drawn),-,-,-,-,-,-
Cc1cccn2c(CN[C@H]3CCCCNC3=O)c(C(=O)N3CCOCC3)nc12,-,-,-,-,-,-
COc1ccc(N2C(=O)C3CCCN3C2=O)cc1 (stereo not drawn),-,-,-,.,-,102
CC(C)(c1ccccc1)c1ccc(OCC(O)CNC2CCN(Cc3ccccc3)CC2)cc1 (stereo not drawn),-,-,-,-,-,-
CCOCC(=O)Nc1ccc(S(=O)(=O)N2CCOCC2)cc1,-,-,-,.,-,-
O=C(CN1C(=O)S/C(=C/c2cccnc2)C1=O)N1CCOCC1,-,-,-,-,-,-
O=C(Cn1c(=O)sc2ccccc21)Nc1ccc(S(=O)(=O)N2CCCC2)cc1,54,-,-,.,-,-
SMILES,m-calpain inh,Arbovirus anti,Mcl1-Bid inh,Calb biofilm kill,Mcl-1 Bim block,Mcl1-Noxa inh
CC1=NOC(=O)/C1=C/c1ccc(N(C)C)cc1,-,-,-,.,-,-
COc1ccc(OC)c(NC(=O)CC2SC(=Nc3ccc(F)cc3)N(CCC3=CCCCC3)C2=O)c1 (stereo not drawn),-,-,-,-,-,-
CCOC(=O)C1(Cc2cccc(OC)c2)CCN(Cc2ccccc2OC)CC1,-,-,-,-,-,-
CCNC(=S)N/N=C/c1cccc(C)c1,-,-,-,-,-,-
Cc1ccc2nc(/C(C#N)=C\c3ccc([N+](=O)[O-])o3)[nH]c2c1,-,-,52,.,-,66
CCOC(=O)c1c(CS(=O)(=O)c2ccccc2)n(C)c2cc(Br)c(O)c(CN(C)C)c12,-,-,-,-,-,62
COc1cc(/C=C2\SC(=S)N(Nc3ccccc3)C2=O)ccc1O,-,-,-,-,-,-
O=C1/C(=C/c2ccc(O)c(O)c2)SC(=S)N1Nc1ccccc1,-,-,-,-,-,59.9
O=C(Nc1ccc(S(=O)(=O)N2CCCCCC2)cc1)c1ccc(Br)o1,55,-,-,.,-,-
Cc1nc(Nc2ccccc2)sc1-c1ccccc1,-,33,-,-,-,-

# Compound activity deposited in PubChem BioAssay by several laboratories.
